Data from ChEMBL document CHEMBL4834390, “Nanomolar-Potency 1,2,4-Triazoloquinoxaline Inhibitors of the Kidney Urea Transporter UT-A1” (J Med Chem, 2018).
Calls of active or inactive are those of the source. No cut-off for these calls is given here.

Legend:
Urea transporter 2 = target: T1, Urea transporter 2 (Rattus norvegicus, UniProt Q62668); assay: Inhibition of rat UT-A1 expressed in MDCK cells incubated for 15 mins by fluorescence plate reader assay; format: cell-based
T1 sequence (Q62668 whole entry): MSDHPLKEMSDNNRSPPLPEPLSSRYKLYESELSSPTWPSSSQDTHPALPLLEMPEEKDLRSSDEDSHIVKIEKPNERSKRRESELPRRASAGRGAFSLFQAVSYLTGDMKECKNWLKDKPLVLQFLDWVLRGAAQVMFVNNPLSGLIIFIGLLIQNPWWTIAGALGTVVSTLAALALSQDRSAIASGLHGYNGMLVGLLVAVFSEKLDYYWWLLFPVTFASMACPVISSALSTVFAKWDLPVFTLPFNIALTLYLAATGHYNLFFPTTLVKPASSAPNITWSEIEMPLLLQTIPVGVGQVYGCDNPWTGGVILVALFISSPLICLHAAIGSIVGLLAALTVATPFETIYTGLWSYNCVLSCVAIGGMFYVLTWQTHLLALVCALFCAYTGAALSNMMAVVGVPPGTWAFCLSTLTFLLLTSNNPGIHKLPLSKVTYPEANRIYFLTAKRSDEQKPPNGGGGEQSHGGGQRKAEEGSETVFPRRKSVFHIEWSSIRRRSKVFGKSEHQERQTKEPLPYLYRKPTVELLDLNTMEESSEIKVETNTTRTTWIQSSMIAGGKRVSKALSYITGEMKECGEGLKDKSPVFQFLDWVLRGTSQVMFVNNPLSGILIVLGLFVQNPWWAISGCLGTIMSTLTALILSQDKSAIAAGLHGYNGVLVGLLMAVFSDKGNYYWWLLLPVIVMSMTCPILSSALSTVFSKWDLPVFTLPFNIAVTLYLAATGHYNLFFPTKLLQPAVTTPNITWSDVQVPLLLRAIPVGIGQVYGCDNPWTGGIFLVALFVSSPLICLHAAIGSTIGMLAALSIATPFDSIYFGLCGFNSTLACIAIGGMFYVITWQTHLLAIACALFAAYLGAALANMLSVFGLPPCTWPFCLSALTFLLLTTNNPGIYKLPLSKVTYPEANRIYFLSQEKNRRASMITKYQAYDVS

Urea transporter 1 = target: T2, Urea transporter 1 (Rattus norvegicus, UniProt P97689); assay: Inhibition of rat UT-B incubated for 15 mins
T2 sequence (P97689 whole entry): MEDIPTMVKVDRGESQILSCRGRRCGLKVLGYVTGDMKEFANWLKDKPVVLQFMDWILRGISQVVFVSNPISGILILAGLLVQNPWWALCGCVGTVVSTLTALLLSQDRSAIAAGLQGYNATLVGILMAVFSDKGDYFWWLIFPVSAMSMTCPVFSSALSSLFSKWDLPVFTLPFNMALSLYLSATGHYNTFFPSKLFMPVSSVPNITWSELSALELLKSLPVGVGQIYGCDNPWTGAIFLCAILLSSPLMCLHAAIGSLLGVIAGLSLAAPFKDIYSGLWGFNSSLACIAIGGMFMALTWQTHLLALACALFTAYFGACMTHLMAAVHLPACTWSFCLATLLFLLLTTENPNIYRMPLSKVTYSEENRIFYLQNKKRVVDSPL
Outline: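 Rat whole blood diluted to ~1.5% hematocrit in PBS with 1.25 M acetamide and 5 mM glucose; compound incubated 15 min, then cells mixed into isomolar buffer; lysis read by absorbance at 710 nm. Isomolar buffer as non-lysed and 0.7 mM phloretin as lysed control; % lysis computed from these; mean ± SEM, n = 3.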

[1] = Metabolic stability in Sprague-Dawley rat liver microsomes assessed as compound remaining at 5 uM preincubated for 5 mins followed by NADPH addition and measured at 15 mins by LC/MS analysis; format: ADME, Microsome; settings: time 20 min, read-out: Stabilty
Outline: (§1)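 Compound at 5 µM preincubated 5 min at 37 °C with male Sprague-Dawley rat liver microsomes (1 mg protein/mL) in 0.1 M PBS pH 7.4. 1 mM NADPH then added, incubation continued at 37 °C for set times, then chilled and EtOAc-extracted. Parent compound measured by LC/MS as peak area/internal standard ratio; mean ± SEM, n = 3.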

MDCK = assay: Cytotoxicity against dog MDCK cells at 10 uM after 24 hrs by alamar blue assay; format: cell-based, Canis lupus familiaris
Outline: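 MDCK cells stably co-expressing rat UT-A1, YFP-H148Q/V163S and human AQP1 grown 24 h at 37 °C, then exposed to compound at 10 µM for 24 h; viability read by AlamarBlue; mean ± SEM, n = 3.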

[2] = target: T3, Urea transporter 2 (Rattus norvegicus) (UniProt Q62668); assay: Reversible inhibition of rat UT-A1 expressed in MDCK cells at 0.5 uM incubated for 15 mins followed by compound washing for 15 mins; format: cell-based
T3 sequence (whole entry): T1 sequence (Q62668 whole entry)
Outline: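 MDCK cells stably expressing rat UT-A1, AQP1 and YFP sensor incubated with 0.5 µM compound for 15 min, washed with PBS for 15 min, then assayed for UT-A1 urea transport by fluorescence plate reader.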

[3] = target: T3, Urea transporter 2 (Rattus norvegicus); assay: Noncompetitive inhibition of rat UT-A1 expressed in MDCK cells assessed as inhibition of urea transport; format: cell-based
[4] = target: T3, Urea transporter 2 (Rattus norvegicus); assay: Inhibition of rat UT-A1 expressed in MDCK cells at 0.5 uM by fluorescence plate reader assay; format: cell-based; settings: time 100-500 sec
Outline: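 MDCK cells stably expressing rat UT-A1, human AQP1 and YFP volume sensor; compound at 0.5 µM added at different times before assay; urea transport followed by YFP fluorescence on a plate reader; DMSO as 0% and phloretin as 100% inhibition.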

[5] = Drug concentration in Wistar rat urine at 4 mg/kg, iv after 3 hrs by LC/MS analysis; format: ADME, organism-based; settings: read-out: Ct
Outline: (§2)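 Male Wistar rats (250–300 g) dosed 4 mg/kg iv in saline containing 20% dimethylacetamide and 1.28 mg/mL NaOH. Tail-vein blood taken at 15, 30, 60, 120, 180 min without anticoagulant, serum separated; urine collected 3 h in metabolic cages; samples frozen at –20 °C. LC/MS (ESI positive) quantitation against standards spiked into control rat urine or plasma.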

Rattus norvegicus [6] = assay: Diuretic activity in Wistar rat assessed as reduction in urine osmolality at 4 mg/kg, iv after 3 hrs; format: functional, organism-based
Outline: (§3)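 Male Wistar rats (250–300 g), acclimated in metabolic cages 3 days (6 h/day). Urine voided spontaneously over 3 h before dosing, then 4 mg/kg iv via catheter in saline with 20% dimethylacetamide and 1.28 mg/mL NaOH, or vehicle. Urine collected 3 h after dosing; volume and osmolality compared with pretreatment (paired t-test); mean ± SEM, n = 4.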

Rattus norvegicus [7] = assay: Diuretic activity in Wistar rat assessed as increase in urine volume at 4 mg/kg, iv after 3 hrs; format: functional, organism-based; outline: as §3
[8] = Drug concentration in Wistar rat serum at 4 mg/kg, iv after 3 hrs by LC/MS analysis; format: ADME, organism-based; outline: as §2
[9] = Metabolic stability in Sprague-Dawley rat liver microsomes assessed as compound remaining at 5 uM preincubated for 5 mins followed by NADPH addition and measured at 30 mins by LC/MS analysis; format: ADME, Microsome; settings: time 35 min, read-out: Stabilty; outline: as §1

SMILES	IC50 (Urea transporter 2) [nM]	further results
COC(=O)c1sc2nc3c(cc2c1N)CN(Cc1ccccc1)CC3	3000	IC50 (Urea transporter 1): 3000 nM
COc1ccc(Cl)c(S(=O)(=O)Nc2cccc(Oc3nc4ccccc4n4cnnc34)c2)c1	> 20000	–
CCCc1nnc2c(Oc3ccc(NS(=O)(=O)c4cc(Cl)ccc4OC)cc3)nc3cc(C)c(C)cc3n12	400	remaining at 0.25 h, 5 µM [1]: 25%
COc1ccc(-c2cccc(-c3ccn(Cc4csc(C)n4)n3)c2)nn1	1500	IC50 (Urea transporter 1): 31000 nM
COc1ccc(Cl)c(S(=O)(=O)Nc2cccc(Nc3nc4ccccc4n4cnnc34)c2)c1	> 20000	–
CCc1nnc2c(Oc3ccc(NS(=O)(=O)c4cc(Cl)ccc4OC)cc3)nc3cc(C)c(C)cc3n12	1400	–
O=S(=O)(Nc1ccc(Oc2nc3ccccc3n3cnnc23)cc1)c1ccccc1Cl	5000	–
COc1ccc(Cl)cc1S(=O)(=O)Nc1ccc(Oc2nc3ccccc3n3c(C)nnc23)cc1	> 20000	–
CCCc1nnc2c(Oc3ccc(NS(=O)(=O)c4cc(Cl)ccc4OC)cc3)nc3ccccc3n12	150	remaining at 0.25 h, 5 µM [1]: 40%; Activity (MDCK): Non-Toxic; IC50 (Urea transporter 1): 2000 nM; inhibition [2]: Active; inhibition [3]: Active; inhibition [4]: Active
CCCc1nnc2c(Oc3ccc(NS(=O)(=O)c4cc(Cl)ccc4OC)cc3)nc3cc(F)c(F)cc3n12	300	concentration at 3 h [5]: 6 µM; Activity (Rattus norvegicus [6]): Active; Activity (Rattus norvegicus [7]): Active; Activity (MDCK): Non-Toxic; IC50 (Urea transporter 1): 800 nM; concentration at 3 h [8]: > 2 µM; remaining at 0.5 h, 5 µM [9]: 60%
COc1ccc(Cl)cc1S(=O)(=O)Nc1ccc(Oc2nc3cc(C)c(C)cc3n3c(C(C)C)nnc23)cc1	1200	–
COc1ccc(Cl)cc1S(=O)(=O)Nc1ccc(Oc2nc3cc(Cl)c(Cl)cc3n3cnnc23)cc1	> 20000	–
O=S(=O)(Nc1ccc(Oc2nc3ccccc3n3cnnc23)cc1)c1cccc(Cl)c1	> 20000	–
COc1ccc(Cl)cc1S(=O)(=O)Nc1cccc(Oc2nc3ccccc3n3cnnc23)c1	> 20000	–
CCCc1nnc2c(Oc3ccc(NS(=O)(=O)c4cc(C)ccc4OC)cc3)nc3ccccc3n12	400	–
CCCCc1nnc2c(Oc3ccc(NS(=O)(=O)c4cc(C)ccc4C)cc3)nc3ccccc3n12	800	–
COc1ccc(C)cc1S(=O)(=O)Nc1ccc(Oc2nc3cc(F)c(F)cc3n3cnnc23)cc1	1500	–
COc1ccc(Cl)c(S(=O)(=O)Nc2ccc(Oc3nc4ccccc4n4cnnc34)cc2)c1	> 20000	–
COc1ccc(C)cc1S(=O)(=O)Nc1ccc(Oc2nc3ccccc3n3c(C(C)C)nnc23)cc1	500	–
COc1ccc(Cl)cc1S(=O)(=O)Nc1ccc(Oc2nc3ccccc3n3cnnc23)cc1	800	Activity (MDCK): Non-Toxic; IC50 (Urea transporter 1): 4000 nM
COc1ccc(Cl)cc1S(=O)(=O)Nc1ccc(Nc2nc3ccccc3n3cnnc23)cc1	> 20000	–
Cc1ccccc1S(=O)(=O)Nc1ccc(Oc2nc3ccccc3n3cnnc23)cc1	8000	–

SMILES	IC50 (Urea transporter 2) [nM]	further results
COc1ccc(C)cc1S(=O)(=O)Nc1ccc(Oc2nc3ccccc3n3cnnc23)cc1	1100	–
CCCCc1nnc2c(Oc3ccc(NS(=O)(=O)c4cc(C)ccc4OC)cc3)nc3ccccc3n12	400	–
COc1ccc(Cl)c(S(=O)(=O)Nc2ccc(Nc3nc4ccccc4n4cnnc34)cc2)c1	> 20000	–
Cc1ccc(C)c(S(=O)(=O)Nc2ccc(Oc3nc4ccccc4n4cnnc34)cc2)c1	1500	–
COc1ccc(Cl)cc1S(=O)(=O)Nc1cccc(O)c1	6000	IC50 (Urea transporter 1): 14000 nM
CCc1nnc2c(Oc3ccc(NS(=O)(=O)c4cc(C)ccc4OC)cc3)nc3ccccc3n12	700	–
O=S(=O)(Nc1ccc(Oc2nc3ccccc3n3cnnc23)cc1)c1ccccc1OC(F)(F)F	20000	–
COc1ccc(Cl)cc1S(=O)(=O)Nc1ccc2nc(SC)sc2c1	5000	IC50 (Urea transporter 1): 10000 nM
CCc1nnc2c(Oc3ccc(NS(=O)(=O)c4cc(C)ccc4C)cc3)nc3ccccc3n12	750	–
Cc1ccc(C)c(S(=O)(=O)Nc2ccc(Oc3nc4ccccc4n4c(C)nnc34)cc2)c1	> 20000	–
CCCCc1nnc2c(Oc3ccc(NS(=O)(=O)c4cc(Cl)ccc4OC)cc3)nc3ccccc3n12	200	–
CCCc1nnc2c(Oc3ccc(NS(=O)(=O)c4cc(C)ccc4C)cc3)nc3ccccc3n12	500	–
COc1ccc(Cl)cc1S(=O)(=O)Nc1ccc(Oc2nc3ccccc3n3c(C(C)C)nnc23)cc1	300	–
CCOc1nnc2c(Oc3ccc(NS(=O)(=O)c4cc(C)ccc4OC)cc3)nc3ccccc3n12	1500	–
CCc1nnc2c(Oc3ccc(NS(=O)(=O)c4cc(Cl)ccc4OC)cc3)nc3ccccc3n12	500	–
COc1ccc(Cl)cc1S(=O)(=O)Nc1ccc(Oc2nc3cc(C)c(C)cc3n3cnnc23)cc1	2700	–
COc1ccc(C)cc1S(=O)(=O)Nc1ccc(Oc2nc3ccccc3n3c(C)nnc23)cc1	> 20000	–
CCOc1nnc2c(Oc3ccc(NS(=O)(=O)c4cc(Cl)ccc4OC)cc3)nc3ccccc3n12	1200	–
O=C(Nc1ccon1)c1cc(-c2ccccc2)nc2ccccc12	2000	IC50 (Urea transporter 1): > 100000 nM
COc1ccc(Cl)cc1S(=O)(=O)Nc1ccc(Oc2nc3cc(F)c(F)cc3n3cnnc23)cc1	1200	–
Cc1ccc(C)c(S(=O)(=O)Nc2ccc(Oc3nc4ccccc4n4c(C(C)C)nnc34)cc2)c1	600	–
CC(=O)Nc1ccc(-c2noc(C3CCCN(C(=O)c4ccccc4F)C3)n2)cc1 (stereo unspecified)	3000	IC50 (Urea transporter 1): > 50000 nM
